Laboratory results published in ChEMBL document CHEMBL1128539, “Novel antagonists of platelet-activating factor. 2. Synthesis and structure-activity relationships of potent and long-acting heterofused [1,5]benzodiazepine and [1,4]diazepine derivatives of 2-methyl-1-phenylimidazo[4,5-c]pyridine” (J Med Chem, 1995).
pIC50: −log10 of the molar value. Each block holds one compound with its values, some of them ahead of it.

Experiments:
Canis familiaris [1] = assay: Duration of action in Conscious Dog at a dose of 0.3 mg/kg po; format: ADME, organism-based, Canis lupus familiaris; set-up: dose 0.3 mg/kg, route oral; conditions: in vivo
Canis familiaris [2] = assay: Duration of action in Conscious Dog at a dose of 0.5 mg/kg po; format: ADME, organism-based, Canis lupus familiaris; set-up: dose 0.5 mg/kg, route oral; conditions: in vivo
Canis familiaris [3] = assay: Duration of action in Conscious Dog at a dose of 0.15 mg/kg po; format: ADME, organism-based, Canis lupus familiaris; set-up: dose 0.15 mg/kg, route oral; conditions: in vivo
Canis familiaris [4] = assay: Duration of action in Conscious Dog at a dose of 0.1 mg/kg po; format: ADME, organism-based, Canis lupus familiaris; set-up: dose 0.1 mg/kg, route oral; conditions: in vivo
Canis familiaris [5] = assay: Duration of action in Conscious Dog at a dose of 0.2 mg/kg po; format: ADME, organism-based, Canis lupus familiaris; set-up: dose 0.2 mg/kg, route oral; conditions: in vivo
Canis familiaris [6] = assay: Duration of action in Conscious dog at a dose of 0.2 mg/kg po; format: ADME, organism-based, Canis lupus familiaris; set-up: dose 0.2 mg/kg, route oral; conditions: in vivo
Canis familiaris [7] = assay: Duration of action in Conscious Dog at a dose of 0.075 mg/kg po; format: ADME, organism-based, Canis lupus familiaris; set-up: dose 0.075 mg/kg, route oral; conditions: in vivo
Canis familiaris [8] = assay: Duration of action in Conscious Dog at 0.1 mg/kg po; format: ADME, organism-based, Canis lupus familiaris; set-up: dose 0.1 mg/kg, route oral; conditions: in vivo
In short: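 Conscious dogs. Before dosing, each dog's minimum PAF concentration giving irreversible whole-blood aggregation was set (30–50 nM). Compound was given by gavage in minimal 0.01 M HCl. Blood drawn 2 h later was challenged ex vivo with 10× (or 30×) that PAF level. If uninhibited, a larger second dose was given and blood resampled 2 h later. If inhibited, sampling continued until predose aggregation returned.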

[9] = target: Platelet-activating factor receptor (Oryctolagus cuniculus); assay: In vitro antagonist activity against platelet activating factor (PAF) receptor, using washed rabbit platelets
Canis familiaris [10] = assay: Duration of action in Conscious Dog at a dose of […] po; format: ADME, organism-based, Canis lupus familiaris; set-up: dose 0.025 mg/kg, route oral; conditions: in vivo
Canis familiaris [11] = assay: Duration of action in Conscious Dog at a dose of 0.05 mg/kg po; format: ADME, organism-based, Canis lupus familiaris; set-up: dose 0.05 mg/kg, route oral; conditions: in vivo
Canis familiaris [12] = assay: Duration of action in Conscious Dog at a dose of […] po; format: ADME, organism-based, Canis lupus familiaris; conditions: in vivo

SMILES: Cc1cc(C)c2c(n1)NC(=O)CC(c1ccc(-n3c(C)nc4cnccc43)cc1)=N2
Duration of action (Canis familiaris [2]): < 8 h
Duration of action (Canis familiaris [3]): 0 h

SMILES: CCN(CC)C(=O)c1cnc2c(c1)N=C(c1ccc(-n3c(C)nc4cnccc43)cc1)CC(=O)N2C
Duration of action (Canis familiaris [4]): 4 h

SMILES: Cc1nc2cnccc2n1-c1ccc(C2=Nc3cc(Br)cnc3N(C)C(=O)C2)cc1
Duration of action (Canis familiaris [5]): 4 h

SMILES: Cc1nc2cnccc2n1-c1ccc(C2=Nc3cc(Cl)c(Cl)cc3-n3ccnc3C2)cc1
Duration of action (Canis familiaris [6]): 7 h

SMILES: CCOC(=O)C1=C(c2ccc(-n3c(C)nc4cnccc43)cc2)NC(C)=C(C(=O)Nc2ccccn2)C1c1ccccc1Cl (centres undefined)
Duration of action (Canis familiaris [7]): 8 h

SMILES: Cc1nnc2n1-c1sc3c(c1C(c1ccccc1Cl)=NC2)CC(C(=O)N1CCOCC1)C3 (centres undefined) [BEPAFANT]
Duration of action (Canis familiaris [8]): 7 h
pIC50 [9]: 7.14

SMILES: Cc1nc2cnccc2n1-c1ccc(C2=Nc3cc(C(=O)N4CCOCC4)cnc3N(C)C(=O)C2)cc1
Duration of action (Canis familiaris [12]): 2 h

SMILES: Cc1nn(C)c2c1NC(=O)CC(c1ccc(-n3c(C)nc4cnccc43)cc1)=N2
Duration of action (Canis familiaris [2]): > 8 h
Duration of action (Canis familiaris [3]): 0 h

Continued, values first:

Duration of action (Canis familiaris [1]): 0 h
SMILES: Cc1nn(C)c2c1N=C(c1ccc(-n3c(C)nc4cnccc43)cc1)CC(=O)N2

Duration of action (Canis familiaris [4]): 9 h
SMILES: Cc1cc(C)c2c(n1)N(C)C(=O)CC(c1ccc(-n3c(C)nc4cnccc43)cc1)=N2

Duration of action (Canis familiaris [7]): 8 h
Duration of action (Canis familiaris [10]): 0 h
SMILES: Cc1nc2cnccc2n1-c1ccc(C2=Nc3c(C4CCCCC4)nn(C)c3N(C)C(=O)C2)cc1

Duration of action (Canis familiaris [10]): 9 h
Duration of action (Canis familiaris [11]): > 10 h
SMILES: Cc1nc2cnccc2n1-c1ccc(C2=Nc3c(-c4cccnc4)nn(C)c3N(C)C(=O)C2)cc1

Duration of action (Canis familiaris [5]): 4 h
SMILES: Cc1nn(C)c2c1N=C(c1ccc(-n3c(C)nc4cnccc43)cc1)CC(=O)N2C

Duration of action (Canis familiaris [4]): > 8 h
SMILES: Cc1nc2cnccc2n1-c1ccc(C2=Nc3c(-c4ccccc4)nn(C)c3N(C)C(=O)C2)cc1
